29 compounds from ChEMBL document CHEMBL1135732, “Synthesis and antitumor activity of several new analogues of penclomedine and its metabolites” (2002) can be followed below.

The species named for assay [1] is Mus musculus. Put plainly: Number of tumor-free survivors in a group of five mice. The assay is classed as functional. In short, it runs like this:
(§1)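 Human MX-1 breast tumor fragments (30–40 mg) from in vivo passage implanted subcutaneously in the axillary region. Dosing ip as a suspension in aqueous hydroxypropyl cellulose, once daily for 5 days, beginning when tumors reached about 300 mg. Groups of five mice. Tumors caliper-measured in two dimensions twice weekly and converted to mass. Study ended when control tumors reached 1 g.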

The species named for assay [2] is Mus musculus. The assay can be described thus: Tumor growth delay in comparison vehicle-treated control, difference in the median time poststaging for tumors of the treated (T) group to double twice in mass compared to the median of the control (C) group ce. The assay is classed as functional. In short, it runs like this:
(§2)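 MX-1 human breast tumor (NCI repository), fragments of 30–40 mg from in vivo passage implanted subcutaneously in the axillary region. Groups of five mice dosed ip for 5 days once tumors reached about 300 mg, with compound as a suspension in aqueous hydroxypropyl cellulose. Tumors were caliper-measured in two dimensions twice weekly and converted to mass. Growth delay T−C was the difference in median time to two doublings versus vehicle controls. Regressions and tumor-free survivors were also recorded. The study ended when controls reached 1 g.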

Assay [3] concerns Mus musculus. The assay can be described thus: In vivo optimal (ip) dosage (<LD10) against subcutaneously implanted human mammary tumor xenograft MX-1 on a five-successive day schedule in Athymic NCr-nu/nu mice. The assay is classed as functional. Put shortly:
as §1
(Xenograft models place foreign cells or tissue in a host animal.)

For assay [4], the system named is Mus musculus. Put plainly: In vivo optimal (ip) dosage (<LD10) against subcutaneously implanted human mammary tumor xenograft MX-1 on a five-successive day schedule in Athymic NCr-nu/nu mice; Toxic. The assay is classed as functional, organism-based. Put shortly:
as §2

Each structure is given as a SMILES string.

`COc1nc(C(Cl)(Cl)Cl)c(Cl)c(OC(C)C)c1Cl`: the Tumor-free in the assay filed under Mus musculus [1] was 2 survivors/total. In the assay filed under Mus musculus [2], this compound returned a T-C greater than 35.2 days. This compound also returned an Optimal dosage in the assay on Mus musculus [3] of 60 mg kg-1 dose-1 day-1.
On the same counts, the results for `CCOc1nc(C(Cl)(Cl)Cl)c(Cl)c(OC(=O)COC)c1Cl` are 0 survivors/total, 17.8 days and 135 mg kg-1 dose-1 day-1.
Taken in the same sequence, the figures for `CCCCOc1nc(C(Cl)(Cl)Cl)c(Cl)c(O)c1Cl` were 0 survivors/total, -0.9 days and 135 mg kg-1 dose-1 day-1.
Taken in the same sequence, the figures for `CC(=O)Oc1nc(C(Cl)(Cl)Cl)c(Cl)c(OC(C)=O)c1Cl` were 0 survivors/total, -0.5 days and 40 mg kg-1 dose-1 day-1.
On to `CCOc1c(Cl)c(OC)nc(C(Cl)(Cl)Cl)c1Cl`, for which, in the assay listed under Mus musculus [1], the Tumor-free turned out to be 5 survivors/total. In the assay filed under Mus musculus [2], this compound gave a T-C greater than 42.7 days. In addition, the Optimal dosage in the assay on Mus musculus [3] worked out at 90 mg kg-1 dose-1 day-1.
On the same counts, the results for `CCCCOc1nc(C(Cl)(Cl)Cl)c(Cl)c(OC)c1Cl` are 0 survivors/total, -0.8 days and 135 mg kg-1 dose-1 day-1.
On the same counts, the results for `COc1nc(C(Cl)(Cl)Cl)c(Cl)c(OC(C)=O)c1Cl` are 5 survivors/total, greater than 41 days and 90 mg kg-1 dose-1 day-1.
Taken in the same sequence, the figures for `CCOc1nc(C(Cl)(Cl)Cl)c(Cl)c(O)c1Cl` were 0 survivors/total, 5.2 days and 60 mg kg-1 dose-1 day-1.
Consider `COc1nc(C(Cl)(Cl)Cl)c(Cl)c(OC)c1Cl` [PENCLOMEDINE], for which the Tumor-free in the assay listed under Mus musculus [1] was 5 survivors/total. This compound also showed a T-C in the assay listed under Mus musculus [2] greater than 49 days. The same compound registered an Optimal dosage in the assay with Mus musculus [3] of 90 mg kg-1 dose-1 day-1.
Taken in the same sequence, the figures for `COc1nc(C(Cl)(Cl)Cl)c(Cl)c(Cl)c1Cl` were 0 survivors/total, -1.4 days and 135 mg kg-1 dose-1 day-1.
Taken in the same sequence, the figures for `COc1c(Cl)c(C(Cl)(Cl)Cl)nc(C(Cl)(Cl)Cl)c1Cl` were 0 survivors/total, -0.8 days and 135 mg kg-1 dose-1 day-1.
In the case of `CC(C)Oc1nc(C(Cl)(Cl)Cl)c(Cl)c(OC(C)C)c1Cl`, the Tumor-free in the assay listed under Mus musculus [1] turned out to be 0 survivors/total. Further, the T-C in the assay listed under Mus musculus [2] is -0.7 days. In the assay on Mus musculus [3], this compound displayed an Optimal dosage of 135 mg kg-1 dose-1 day-1.
On the same counts, the results for `CCCOc1c(Cl)c(OC)nc(C(Cl)(Cl)Cl)c1Cl` are 0 survivors/total, 5.4 days and 60 mg kg-1 dose-1 day-1.
Taken in the same sequence, the figures for `Oc1c(Cl)c(OCC(F)(F)F)nc(C(Cl)(Cl)Cl)c1Cl` were 0 survivors/total, -0.2 days and 90 mg kg-1 dose-1 day-1.
Taken in the same sequence, the figures for `CCOc1nc(C(Cl)(Cl)Cl)c(Cl)c(OC)c1Cl` were 2 survivors/total, greater than 38.6 days and 200 mg kg-1 dose-1 day-1.
In the case of `Oc1nc(C(Cl)(Cl)Cl)c(Cl)c(O)c1Cl`, the Tumor-free in the assay listed under Mus musculus [1] worked out at 0 survivors/total. The compound further displayed a T-C in the assay filed under Mus musculus [2] of -0.5 days. The compound also showed an Optimal dosage in the assay with Mus musculus [3] of 40 mg kg-1 dose-1 day-1.
On the same counts, the results for `CCCCOc1c(Cl)c(OC)nc(C(Cl)(Cl)Cl)c1Cl` are 1 survivors/total, 20.5 days and 90 mg kg-1 dose-1 day-1.
On the same counts, the results for `COc1c(Cl)c(OCC(F)(F)F)nc(C(Cl)(Cl)Cl)c1Cl` are 0 survivors/total, 1.2 days and 90 mg kg-1 dose-1 day-1.
As to `Oc1c(Cl)c(Cl)nc(C(Cl)(Cl)Cl)c1Cl`, in the assay filed under Mus musculus [1], the Tumor-free was found to be 0 survivors/total. The compound also displayed a T-C in the assay filed under Mus musculus [2] of 2 days. This compound also yielded an Optimal dosage in the assay on Mus musculus [3] of 50 mg kg-1 dose-1 day-1.
On the same counts, the results for `Clc1c(Oc2ccccc2)nc(C(Cl)(Cl)Cl)c(Cl)c1Oc1ccccc1` are 0 survivors/total, 0.2 days and 135 mg kg-1 dose-1 day-1.
Taken in the same sequence, the figures for `CCOc1nc(C(Cl)(Cl)Cl)c(Cl)c(OC(C)=O)c1Cl` were 0 survivors/total, 1.4 days and 90 mg kg-1 dose-1 day-1.
Turning to `CC(=O)Oc1c(Cl)c(Cl)nc(C(Cl)(Cl)Cl)c1Cl`, the Optimal dosage result in the assay with Mus musculus [4] is “Toxic”.
In the assay filed under Mus musculus [1], `COc1nc(C(Cl)(Cl)Cl)c(Cl)c(O)c1Cl` registered a Tumor-free of 3 survivors/total. The compound further displayed a T-C in the assay filed under Mus musculus [2] greater than 37.2 days. In the assay on Mus musculus [3], this compound displayed an Optimal dosage of 90 mg kg-1 dose-1 day-1.
On the same counts, the results for `CCCCOc1nc(C(Cl)(Cl)Cl)c(Cl)c(OCCCC)c1Cl` are 0 survivors/total, -0.6 days and 135 mg kg-1 dose-1 day-1.
`FC(F)(F)COc1nc(C(Cl)(Cl)Cl)c(Cl)c(OCC(F)(F)F)c1Cl`: the Tumor-free in the assay listed under Mus musculus [1] is 0 survivors/total. This compound also had a T-C in the assay listed under Mus musculus [2] of 0.4 days. The compound further returned an Optimal dosage with Mus musculus [3] of 135 mg kg-1 dose-1 day-1.
In the case of `COc1c(Cl)c(O)nc(C(Cl)(Cl)Cl)c1Cl`, the Tumor-free in the assay listed under Mus musculus [1] is listed as 0 survivors/total. The same compound returned a T-C in the assay filed under Mus musculus [2] of 0.8 days. In the assay with Mus musculus [3], this compound showed an Optimal dosage of 135 mg kg-1 dose-1 day-1.
In the assay filed under Mus musculus [1], `CCOc1nc(C(Cl)(Cl)Cl)c(Cl)c(OCC)c1Cl` gave a Tumor-free of 4 survivors/total. This compound showed a T-C in the assay listed under Mus musculus [2] greater than 41 days. The compound also showed an Optimal dosage in the assay on Mus musculus [3] of 135 mg kg-1 dose-1 day-1.
Taken in the same sequence, the figures for `COc1c(Cl)c(Oc2ccccc2)nc(C(Cl)(Cl)Cl)c1Cl` were 0 survivors/total, 2.3 days and 135 mg kg-1 dose-1 day-1.
`COc1c(Cl)c(Cl)nc(C(Cl)(Cl)Cl)c1Cl` showed a Tumor-free in the assay filed under Mus musculus [1] of 0 survivors/total. Moreover, in the assay listed under Mus musculus [2], the T-C amounted to 4.3 days. The compound also gave an Optimal dosage in the assay on Mus musculus [3] of 50 mg kg-1 dose-1 day-1.
